Source: ChEMBL document CHEMBL4257459, “Synergistic antifungal effect of cyclized chalcone derivatives and fluconazole against Candida albicans” (2017)

Assays:
Candida albicans [1] = experiment: Antifungal activity against fluconazole resistant Candida albicans A171 by CLSI protocol based broth microdilution method; assay type: functional
In short: (§1)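 Broth microdilution per CLSI M27-A3 against clinical C. albicans isolates. Strains sub-cultured at least twice on Tryptone Soya Agar, 37 °C, 48 h. Compounds dissolved in DMSO at 2000 μg mL–1 stock. Fluconazole positive control, plus culture, media and vehicle controls. Run in duplicate; MIC in μg mL–1.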

Candida albicans [2] = experiment: Inhibition of ergosterol biosynthesis in fluconazole susceptible Candida albicans ATCC 90028 at 0.5 to 1 times MIC relative to control; assay type: functional
In short: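 ATCC90028 grown in 50 ml TSB with MIC and ½ MIC of compound; untreated and 8 μg mL–1 fluconazole controls. Sterols extracted by alcoholic KOH method and spectrophotometrically scanned; ergosterol % calculated from A281.5 and A230 (E values 290 and 518) with dilution factor, per pellet weight.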

Candida albicans [3] = experiment: Inhibition of ABC efflux pumps in fluconazole resistant Candida albicans 167-1 assessed as reduction in energy-dependent rhodamine 6G efflux in presence of 0.1 M glucose after 25 mins […] relative to control
Candida albicans [4] = experiment: Antifungal activity against fluconazole susceptible Candida albicans 004B1 in presence of fluconazole by CLSI protocol based broth microdilution method; assay type: functional
Candida albicans [5] = experiment: Antifungal activity against fluconazole susceptible Candida albicans 003gr by CLSI protocol based broth microdilution method; assay type: functional
In short: (§2)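 Clinical isolates and control strain subcultured at least twice on TSA, 37 °C, 48 h. MICs by CLSI M27-A3 broth microdilution; compounds dissolved in DMSO to 2000 μg mL–1 stock. Fluconazole positive control, culture, media and DMSO vehicle controls in each run. Duplicate experiments; MIC in μg mL–1.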

Candida albicans [6] = experiment: Inhibition of ergosterol biosynthesis in fluconazole resistant Candida albicans A171 at 0.5 to 1 times MIC relative to control; assay type: functional
In short: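 Total sterols quantified by alcoholic KOH extraction in cells grown in 50 ml TSB with compounds at MIC and ½ MIC; untreated and 8 μg mL–1 fluconazole controls. Spectral scan; ergosterol content from A281.5 and A230 absorbances, dilution factor and pellet weight, correcting for 24(28) DHE.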

Candida albicans [7] = experiment: Antifungal activity against fluconazole susceptible Candida albicans 0079gr in presence of fluconazole by CLSI protocol based broth microdilution method; assay type: functional
Candida albicans [8] = experiment: Antifungal activity against fluconazole resistant Candida albicans A171 in presence of fluconazole by CLSI protocol based broth microdilution method; assay type: functional
In short: (§3)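 Checkerboard-style combination with fluconazole at a 1 : 1 ratio, over concentrations 2–4 fold below each agent's MIC alone, by CLSI broth microdilution. Fractional inhibitory concentration index calculated and interpreted as synergy (<0.5), additive (0.5–1), indifferent or antagonistic.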

Candida albicans [9] = experiment: Antifungal activity against fluconazole susceptible Candida albicans 0072gr in presence of fluconazole by CLSI protocol based broth microdilution method; assay type: functional
Candida albicans [10] = experiment: Inhibition of ABC efflux pumps in fluconazole resistant Candida albicans A171 assessed as reduction in energy-dependent rhodamine 6G efflux in presence of 0.1 M glucose after 25 mins by fluorescence assay relative to control
In short: (§4)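 Cells grown in TSB at 37 °C for 8 h, washed, resuspended in glucose-free PBS at 1 × 10^8 cells. De-energized 45 min with 5 mM deoxyglucose plus 5 mM dinitrophenol. […] Washed, sampled 5–25 min, then 0.1 M glucose added. Absorbance 527 nm, R6G from standard curve.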

Candida albicans [11] = experiment: Inhibition of ABC efflux pumps in fluconazole susceptible Candida albicans 0079gr assessed as reduction in energy-dependent rhodamine 6G efflux in presence of 0.1 M glucose after 25 mins by fluorescence assay relative to control; in short: as §4
Candida albicans [12] = experiment: Antifungal activity against fluconazole susceptible Candida albicans 0072gr by CLSI protocol based broth microdilution method; assay type: functional; in short: as §2
Candida albicans [13] = experiment: Inhibition of ABC efflux pumps in fluconazole susceptible Candida albicans 004B1 assessed as reduction in energy-dependent rhodamine 6G efflux in presence of 0.1 M glucose after 25 mins by fluorescence assay relative to control; in short: as §4
Candida albicans [14] = experiment: Antifungal activity against Candida albicans ATCC 90028 in presence of fluconazole by CLSI protocol based broth microdilution method; assay type: functional
Candida albicans [15] = experiment: Antifungal activity against fluconazole susceptible Candida albicans 0079gr by CLSI protocol based broth microdilution method; assay type: functional; in short: as §2
Candida albicans [16] = experiment: Antifungal activity against fluconazole resistant Candida albicans 167-2 by CLSI protocol based broth microdilution method; assay type: functional; in short: as §1
Candida albicans [17] = experiment: Antifungal activity against fluconazole susceptible Candida albicans 004gr in presence of fluconazole by CLSI protocol based broth microdilution method; assay type: functional
Candida albicans [18] = experiment: Inhibition of ABC efflux pumps in fluconazole susceptible Candida albicans 003gr assessed as reduction in energy-dependent rhodamine 6G efflux in presence of 0.1 M glucose after 25 mins […] relative to control
Candida albicans [19] = experiment: Antifungal activity against fluconazole resistant Candida albicans 167-2 in presence of fluconazole by CLSI protocol based broth microdilution method; assay type: functional; in short: as §3
Candida albicans [20] = experiment: Antifungal activity against fluconazole susceptible Candida albicans 004B1 by CLSI protocol based broth microdilution method; assay type: functional; in short: as §2
Candida albicans [21] = experiment: Down regulation of ERG11 gene expression in fluconazole resistant Candida albicans A171 at MIC after 2 hrs by qRT PCR analysis relative to control; assay type: functional
In short: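 Cells exposed 2 h to test agents at MIC. Total RNA isolated, cDNA synthesized, qPCR for ERG11 with ACT1 as endogenous control. Triplicate independent experiments, reported as mean ± standard deviation.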

Candida albicans [22] = experiment: Antifungal activity against fluconazole susceptible Candida albicans 002B1 by CLSI protocol based broth microdilution method; assay type: functional; in short: as §2
Candida albicans [23] = experiment: Inhibition of ABC efflux pumps in fluconazole susceptible Candida albicans 0072gr assessed as reduction in energy-dependent rhodamine 6G efflux in presence of 0.1 M glucose after 25 mins […] relative to control
Candida albicans [24] = experiment: Antifungal activity against Candida albicans ATCC 90028 by CLSI protocol based broth microdilution method; assay type: functional; in short: as §2
Candida albicans [25] = experiment: Antifungal activity against fluconazole susceptible Candida albicans 002B1 in presence of fluconazole by CLSI protocol based broth microdilution method; assay type: functional
Candida albicans [26] = experiment: Antifungal activity against fluconazole resistant Candida albicans 167-1 by CLSI protocol based broth microdilution method; assay type: functional; in short: as §1
Candida albicans [27] = experiment: Inhibition of ABC efflux pumps in fluconazole susceptible Candida albicans 002B1 assessed as reduction in energy-dependent rhodamine 6G efflux in presence of 0.1 M glucose after 25 mins […] relative to control
Candida albicans [28] = experiment: Antifungal activity against fluconazole susceptible Candida albicans 004gr by CLSI protocol based broth microdilution method; assay type: functional; in short: as §2
Candida albicans [29] = experiment: Antifungal activity against fluconazole susceptible Candida albicans 003gr in presence of fluconazole by CLSI protocol based broth microdilution method; assay type: functional
Candida albicans [30] = experiment: Down regulation of ERG11 gene expression in fluconazole susceptible Candida albicans ATCC 90028 at MIC after 2 hrs by qRT PCR analysis relative to control; assay type: functional
In short: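 Cells exposed to compound at MIC for 2 h; total RNA isolated, cDNA synthesised, ERG11 measured by real-time qPCR with ACT1 as endogenous control. Triplicate independent experiments; mean ± standard deviation.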

Candida albicans [31] = experiment: Inhibition of ABC efflux pumps in fluconazole susceptible Candida albicans 004gr assessed as reduction in energy-dependent rhodamine 6G efflux in presence of 0.1 M glucose after 25 mins by fluorescence assay relative to control; in short: as §4
Candida albicans [32] = experiment: Inhibition of ABC efflux pumps in fluconazole resistant Candida albicans 167-2 assessed as reduction in energy-dependent rhodamine 6G efflux in presence of 0.1 M glucose after 25 mins […] relative to control
Candida albicans [33] = experiment: Antifungal activity against fluconazole resistant Candida albicans 167-1 in presence of fluconazole by CLSI protocol based broth microdilution method; assay type: functional; in short: as §3

c1ccc(-c2cc(-c3ccc(-c4cc(-c5ccccc5)n[nH]4)cc3)[nH]n2)cc1
2 to 16 µg/mL: MIC (Candida albicans [5]) | MIC (Candida albicans [12]) | MIC (Candida albicans [15]) | MIC (Candida albicans [20]) | MIC (Candida albicans [22]) | MIC (Candida albicans [24]) | MIC (Candida albicans [28])
1.25 - 10: fold change (FC) (Candida albicans [21])
0.531 - 2.27: fractional inhibitory concentration index (FICI) (Candida albicans [8]) | fractional inhibitory concentration index (FICI) (Candida albicans [19]) | fractional inhibitory concentration index (FICI) (Candida albicans [33])
66 - 99%: inhibition (INH) (Candida albicans [2])
49 - 94%: inhibition (INH) (Candida albicans [6])
< 20%: inhibition (Candida albicans [3]) | inhibition (Candida albicans [10]) | inhibition (Candida albicans [11]) | inhibition (Candida albicans [13]) | inhibition (Candida albicans [18]) | inhibition (Candida albicans [23]) | inhibition (Candida albicans [27]) | inhibition (Candida albicans [31]) | inhibition (Candida albicans [32])
0.63 - 1.5: fractional inhibitory concentration index (FICI) (Candida albicans [4]) | fractional inhibitory concentration index (FICI) (Candida albicans [7]) | fractional inhibitory concentration index (FICI) (Candida albicans [9]) | fractional inhibitory concentration index (FICI) (Candida albicans [14]) | fractional inhibitory concentration index (FICI) (Candida albicans [17]) | fractional inhibitory concentration index (FICI) (Candida albicans [25]) | fractional inhibitory concentration index (FICI) (Candida albicans [29])
1.5 - 13: fold change (FC) (Candida albicans [30])
31 to 125 µg/mL: MIC (Candida albicans [1]) | MIC (Candida albicans [16]) | MIC (Candida albicans [26])
